Reference: BindingDB's records for doi:10.1021/acs.jmedchem.5b00162 (University of Montreal, 2015)
pEC50: −log10 of the molar value.

Legend:
Urotensin-2 receptor [1] = target: T1, Urotensin-2 receptor (Rattus norvegicus, UniProt P49684); assay: Modulation of urotensin-2 receptor in Sprague-Dawley rat thoracic aortic ring assessed as human urotensin-2 EC50 for induction of aortic ring contraction at 10 uM preincubated for 15 mins followed by human urotensin-2 addition (Rvb = 1.9 nM)
T1 sequence (P49684 whole entry): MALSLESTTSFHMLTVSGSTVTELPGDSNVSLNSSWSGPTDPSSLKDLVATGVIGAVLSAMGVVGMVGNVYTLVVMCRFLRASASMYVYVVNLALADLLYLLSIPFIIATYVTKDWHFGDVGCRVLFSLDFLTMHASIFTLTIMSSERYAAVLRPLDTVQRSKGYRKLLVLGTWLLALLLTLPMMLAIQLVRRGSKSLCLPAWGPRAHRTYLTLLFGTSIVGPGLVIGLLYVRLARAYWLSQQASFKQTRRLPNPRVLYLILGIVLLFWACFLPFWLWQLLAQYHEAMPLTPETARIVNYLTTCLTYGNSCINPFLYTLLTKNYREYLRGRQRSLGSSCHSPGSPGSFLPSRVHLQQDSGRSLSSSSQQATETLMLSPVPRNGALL
In short: (§1)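 Thoracic aortic rings from adult male Sprague-Dawley rats (250–300 g, killed by CO2). Rings were exposed to test compound for 15 min, then cumulative hUII concentration-response curves were run (10-10–3.10-6 M). Contraction is expressed as % of the 40 mM KCl response, with KCl given at the start and end. EC50/pEC50/Emax come from a variable-slope sigmoidal fit. At least triplicate.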

Urotensin-2 receptor [2] = target: T1, Urotensin-2 receptor; assay: Modulation of urotensin-2 receptor in Sprague-Dawley rat thoracic aortic ring assessed as urotensin-2 related peptide pEC50 for induction of aortic ring contraction at 10 uM preincubated for 15 mins followed by urotensin-2 related peptide addition (Rvb = 7.89 +/- 0.08 no unit)
Urotensin-2 receptor [3] = target: T1, Urotensin-2 receptor; assay: Modulation of urotensin-2 receptor in Sprague-Dawley rat thoracic aortic ring assessed as urotensin-2 related peptide EC50 for induction of aortic ring contraction at 10 uM preincubated for 15 mins followed by urotensin-2 related peptide addition (Rvb = 13 nM)
Urotensin-2 receptor [4] = target: T1, Urotensin-2 receptor; assay: Modulation of urotensin-2 receptor in Sprague-Dawley rat thoracic aortic ring assessed as human urotensin-2 pEC50 for induction of aortic ring contraction at 10 uM preincubated for 15 mins followed by human urotensin-2 addition (Rvb = 8.71 +/- 0.08 no unit); in short: as §1
[5] = Modulation of urotensin-2 receptor in Sprague-Dawley rat thoracic aortic ring assessed as urotensin-2 related peptide pEC50 for induction of aortic ring contraction at 15 uM preincubated for 15 mins followed by urotensin-2 related peptide addition (Rvb = 7.89 +/- 0.08 no unit)
[6] = Modulation of urotensin-2 receptor in Sprague-Dawley rat thoracic aortic ring assessed as human urotensin-2 EC50 for induction of aortic ring contraction at 15 uM preincubated for 15 mins followed by human urotensin-2 addition (Rvb = 1.9 nM)
[7] = Modulation of urotensin-2 receptor in Sprague-Dawley rat thoracic aortic ring assessed as human urotensin-2 pEC50 for induction of aortic ring contraction at 15 uM preincubated for 15 mins followed by human urotensin-2 addition (Rvb = 8.71 +/- 0.08 no unit)
[8] = Modulation of urotensin-2 receptor in Sprague-Dawley rat thoracic aortic ring assessed as urotensin-2 related peptide EC50 for induction of aortic ring contraction at 15 uM preincubated for 15 mins followed by urotensin-2 related peptide addition (Rvb = 13 nM)
Urotensin-2 receptor [9] = target: T1, Urotensin-2 receptor; assay: Modulation of urotensin-2 receptor in Sprague-Dawley rat thoracic aortic ring assessed as human urotensin-2 pEC50 for induction of aortic ring contraction at 1 uM preincubated for 15 mins followed by human urotensin-2 addition (Rvb = 8.71 +/- 0.08 no unit)
Urotensin-2 receptor [10] = target: T1, Urotensin-2 receptor; assay: Modulation of urotensin-2 receptor in Sprague-Dawley rat thoracic aortic ring assessed as human urotensin-2 pEC50 for induction of aortic ring contraction at 4 uM preincubated for 15 mins followed by human urotensin-2 addition (Rvb = 8.71 +/- 0.08 no unit)
Urotensin-2 receptor [11] = target: T1, Urotensin-2 receptor; assay: Modulation of urotensin-2 receptor in Sprague-Dawley rat thoracic aortic ring assessed as urotensin-2 related peptide pEC50 for induction of aortic ring contraction at 14 uM preincubated for 15 mins followed by urotensin-2 related peptide addition (Rvb = 7.89 +/- 0.08 no unit)
Urotensin-2 receptor [12] = target: T1, Urotensin-2 receptor; assay: Modulation of urotensin-2 receptor in Sprague-Dawley rat thoracic aortic ring assessed as human urotensin-2 EC50 for induction of aortic ring contraction at 1 uM preincubated for 15 mins followed by human urotensin-2 addition (Rvb = 1.9 nM)
Urotensin-2 receptor [13] = target: T1, Urotensin-2 receptor; assay: Modulation of urotensin-2 receptor in Sprague-Dawley rat thoracic aortic ring assessed as human urotensin-2 EC50 for induction of aortic ring contraction at 4 uM preincubated for 15 mins followed by human urotensin-2 addition (Rvb = 1.9 nM)
Urotensin-2 receptor [14] = target: T1, Urotensin-2 receptor; assay: Modulation of urotensin-2 receptor in Sprague-Dawley rat thoracic aortic ring assessed as urotensin-2 related peptide EC50 for induction of aortic ring contraction at 14 uM preincubated for 15 mins followed by urotensin-2 related peptide addition (Rvb = 13 nM)
Urotensin-2 receptor [15] = target: T1, Urotensin-2 receptor; assay: Modulation of urotensin-2 receptor in Sprague-Dawley rat thoracic aortic ring assessed as urotensin-2 related peptide EC50 for induction of aortic ring contraction at 11 uM preincubated for 15 mins followed by urotensin-2 related peptide addition (Rvb = 13 nM)
Urotensin-2 receptor [16] = target: T1, Urotensin-2 receptor; assay: Modulation of urotensin-2 receptor in Sprague-Dawley rat thoracic aortic ring assessed as human urotensin-2 EC50 for induction of aortic ring contraction at 11 uM preincubated for 15 mins followed by human urotensin-2 addition (Rvb = 1.9 nM)
Urotensin-2 receptor [17] = target: T1, Urotensin-2 receptor; assay: Modulation of urotensin-2 receptor in Sprague-Dawley rat thoracic aortic ring assessed as human urotensin-2 pEC50 for induction of aortic ring contraction at 11 uM preincubated for 15 mins followed by human urotensin-2 addition (Rvb = 8.71 +/- 0.08 no unit)
Urotensin-2 receptor [18] = target: T1, Urotensin-2 receptor; assay: Modulation of urotensin-2 receptor in Sprague-Dawley rat thoracic aortic ring assessed as urotensin-2 related peptide pEC50 for induction of aortic ring contraction at 11 uM preincubated for 15 mins followed by urotensin-2 related peptide addition (Rvb = 7.89 +/- 0.08 no unit)
Urotensin-2 receptor [19] = target: T1, Urotensin-2 receptor; assay: Modulation of urotensin-2 receptor in Sprague-Dawley rat thoracic aortic ring assessed as human urotensin-2 pEC50 for induction of aortic ring contraction at 14 uM preincubated for 15 mins followed by human urotensin-2 addition (Rvb = 8.71 +/- 0.08 no unit)
Urotensin-2 receptor [20] = target: T1, Urotensin-2 receptor; assay: Modulation of urotensin-2 receptor in Sprague-Dawley rat thoracic aortic ring assessed as human urotensin-2 EC50 for induction of aortic ring contraction at 14 uM preincubated for 15 mins followed by human urotensin-2 addition (Rvb = 1.9 nM)
[21] = Modulation of urotensin-2 receptor in Sprague-Dawley rat thoracic aortic ring assessed as human urotensin-2 EC50 for induction of aortic ring contraction at 8 uM preincubated for 15 mins followed by human urotensin-2 addition (Rvb = 1.9 nM)
[22] = Modulation of urotensin-2 receptor in Sprague-Dawley rat thoracic aortic ring assessed as human urotensin-2 pEC50 for induction of aortic ring contraction at 8 uM preincubated for 15 mins followed by human urotensin-2 addition (Rvb = 8.71 +/- 0.08 no unit)
[23] = Modulation of urotensin-2 receptor in Sprague-Dawley rat thoracic aortic ring assessed as urotensin-2 related peptide pEC50 for induction of aortic ring contraction at 8 uM preincubated for 15 mins followed by urotensin-2 related peptide addition (Rvb = 7.89 +/- 0.08 no unit)
[24] = Modulation of urotensin-2 receptor in Sprague-Dawley rat thoracic aortic ring assessed as urotensin-2 related peptide EC50 for induction of aortic ring contraction at 8 uM preincubated for 15 mins followed by urotensin-2 related peptide addition (Rvb = 13 nM)

Structure (SMILES) | pEC50 (Urotensin-2 receptor [1]) | pEC50 (Urotensin-2 receptor [2]) | pEC50 (Urotensin-2 receptor [3]) | pEC50 (Urotensin-2 receptor [4]) | other results
NCCC[C@@H]1N[C@@H](c2cccc3ccccc23)c2[nH]c(C(=O)O)cc2N(CCc2ccc(O)cc2)C1=O | 8.32 | 8.44 | 8.43 | 8.32 | 
NCCC[C@@H]1N=C(c2cccc3ccccc23)c2[nH]c(C(=O)O)cc2N(CCc2ccc(O)cc2)C1=O | 8.57 | 7.92 | 7.92 | 8.59 | 
NCCCC[C@@H]1N=C(c2ccc(-c3ccccc3)cc2)c2[nH]c(C(=O)O)cc2N(CCc2ccc(O)cc2)C1=O |  |  |  |  | pEC50 [5]: 7.92; pEC50 [6]: 8.18; pEC50 [7]: 8.19; pEC50 [8]: 7.92
NCCCC[C@@H]1N[C@@H](c2ccc3ccccc3c2)c2[nH]c(C(=O)O)cc2N(CCc2ccc(O)cc2)C1=O | 8.82 | 8.06 | 8.06 | 8.82 | 
NCCCC[C@@H]1N[C@H](c2ccc(-c3ccccc3)cc2)c2[nH]c(C(=O)O)cc2N(CCc2ccc(O)cc2)C1=O |  |  |  |  | pEC50 (Urotensin-2 receptor [9]): 8.35; pEC50 (Urotensin-2 receptor [10]): 8.46; pEC50 (Urotensin-2 receptor [11]): 7.72; pEC50 (Urotensin-2 receptor [12]): 8.35; pEC50 (Urotensin-2 receptor [13]): 8.46; pEC50 (Urotensin-2 receptor [14]): 7.72
NCCC[C@@H]1N[C@H](c2cccc3ccccc23)c2[nH]c(C(=O)O)cc2N(CCc2ccc(O)cc2)C1=O | 8.24 | 8.34 | 8.35 | 8.25 | 
NCCC[C@@H]1N[C@H](c2ccc(-c3ccccc3)cc2)c2[nH]c(C(=O)O)cc2N(CCc2ccc(O)cc2)C1=O |  |  |  |  | pEC50 (Urotensin-2 receptor [15]): 8.09; pEC50 (Urotensin-2 receptor [16]): 8.37; pEC50 (Urotensin-2 receptor [17]): 8.37; pEC50 (Urotensin-2 receptor [18]): 8.09
NCCCC[C@@H]1N=C(c2ccc3ccccc3c2)c2[nH]c(C(=O)O)cc2N(CCc2ccc(O)cc2)C1=O | 8.40 | 7.68 | 7.68 | 8.33 | 
NCCCC[C@@H]1N[C@@H](c2ccc(-c3ccccc3)cc2)c2[nH]c(C(=O)O)cc2N(CCc2ccc(O)cc2)C1=O |  |  |  |  | pEC50 (Urotensin-2 receptor [19]): 8.06; pEC50 (Urotensin-2 receptor [20]): 8.06; pEC50 (Urotensin-2 receptor [11]): 8.00; pEC50 (Urotensin-2 receptor [14]): 8.00
NCCC[C@@H]1N=C(c2ccc(-c3ccccc3)cc2)c2[nH]c(C(=O)O)cc2N(CCc2ccc(O)cc2)C1=O | 7.92 | 7.64 | 7.64 | 7.92 | 
NCCC[C@@H]1N=C(c2ccc3ccccc3c2)c2[nH]c(C(=O)O)cc2N(CCc2ccc(O)cc2)C1=O | 8.02 | 8.17 | 8.17 | 8.03 | 
NCCCC[C@@H]1N=C(c2cccc3ccccc23)c2[nH]c(C(=O)O)cc2N(CCc2ccc(O)cc2)C1=O |  |  |  |  | pEC50 [21]: 8.11; pEC50 [22]: 8.11; pEC50 [23]: 8.27; pEC50 [24]: 8.28
NCCCC[C@@H]1N[C@H](c2ccc3ccccc3c2)c2[nH]c(C(=O)O)cc2N(CCc2ccc(O)cc2)C1=O | 8.30 | 8.08 | 8.09 | 8.31 | 
